Test results: ChEMBL document CHEMBL1125326, “Potent gonadotropin releasing hormone antagonists with low histamine-releasing activity” (J Med Chem, 1992)
In brackets after ≈: the same amount, converted by molar mass.

The compounds below were run on Rattus norvegicus (assay: Evaluated for the anti-ovulatory activity (rats were injected subcutaneously at noon on proestrus)).
Type: functional
Method in brief: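 Female rats with at least two consecutive normal 4-day cycles, confirmed by vaginal lavage cytology, were dosed once s.c. at noon on proestrus in 50% propylene glycol/0.9% saline. On the morning of expected estrus, the oviducts were examined for ovulated eggs, which were counted. The effective dose came from % females ovulating plotted against log dose, usually with ≥3 dose groups (10 rats per group total).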

Row | SMILES | ED50 [µg]
1 | CC(=O)N[C@H](Cc1ccc2ccccc2c1)C(=O)N[C@H](Cc1ccc(Cl)cc1)C(=O)N[C@H](Cc1c[nH]c2ccccc12)C(=O)N[C@@H](CO)C(=O)N[C@@H](Cc1ccc(O)cc1)C(=O)N[C@H](Cc1c[nH]c2ccccc12)C(=O)N[C@@H](CC(C)C)C(=O)N[C@@H](CCCCN=C(NCC(F)(F)F)NCC(F)(F)F)C(=O)N1CCC[C@H]1C(=O)N[C@H](C)C(N)=O [listing 1 of 2 here] | >2
2 | CC/N=C(/NCC)NCCCC[C@@H](NC(=O)[C@H](Cc1ccc(O)cc1)NC(=O)[C@H](CO)NC(=O)[C@@H](Cc1cccnc1)NC(=O)[C@@H](Cc1ccc(Cl)cc1)NC(=O)[C@@H](Cc1ccc2ccccc2c1)NC(C)=O)C(=O)N[C@@H](CC(C)C)C(=O)N[C@@H](CCCCN/C(=N/CC)NCC)C(=O)N1CCC[C@H]1C(=O)N[C@H](C)C(N)=O [listing 1 of 2 here] | 0.285
3 | CC(=O)N[C@H](Cc1ccc2ccccc2c1)C(=O)N[C@H](Cc1ccc(Cl)cc1)C(=O)N[C@H](Cc1c[nH]c2ccccc12)C(=O)N[C@@H](CO)C(=O)N[C@@H](CCCN=C(N)N)C(=O)N[C@H](Cc1c[nH]c2ccccc12)C(=O)N[C@@H](CC(C)C)C(=O)N[C@@H](CCCCN=C(NCC(F)(F)F)NCC(F)(F)F)C(=O)N1CCC[C@H]1C(=O)N[C@H](C)C(N)=O [listing 1 of 2 here] | >2
4 | CC/N=C(/NCC)NCCCC[C@@H](NC(=O)[C@H](Cc1ccc(O)cc1)NC(=O)[C@H](CO)NC(=O)[C@@H](Cc1cccnc1)NC(=O)[C@@H](Cc1ccc(F)cc1)NC(=O)[C@@H](Cc1ccc2ccccc2c1)NC(C)=O)C(=O)N[C@@H](CC(C)C)C(=O)N[C@@H](CCCCN/C(=N/CC)NCC)C(=O)N1CCC[C@H]1C(=O)N[C@H](C)C(N)=O [listing 1 of 2 here] | 1
5 | CC(=O)N[C@H](Cc1ccc2ccccc2c1)C(=O)N[C@H](Cc1ccc(Cl)cc1)C(=O)N[C@H](Cc1c[nH]c2ccccc12)C(=O)N[C@@H](CO)C(=O)N[C@@H](Cc1ccc(O)cc1)C(=O)N[C@H](CCCCNC1=NCCCN1)C(=O)N[C@@H](CC(C)C)C(=O)N[C@@H](CCCCNC1=NCCCN1)C(=O)N1CCC[C@H]1C(=O)N[C@H](C)C(N)=O [listing 1 of 2 here] | 0.7
6 | CC/N=C(/NCC)NCCCC[C@@H](NC(=O)[C@H](Cc1ccc(O)cc1)NC(=O)[C@H](CO)NC(=O)[C@@H](Cc1c[nH]c2ccccc12)NC(=O)[C@@H](Cc1ccc(Cl)cc1)NC(=O)[C@@H](Cc1ccc2ccccc2c1)NC(C)=O)C(=O)N[C@@H](CC(C)C)C(=O)N[C@@H](CCCCN/C(=N/CC)NCC)C(=O)N1CCC[C@H]1C(=O)N[C@H](C)C(N)=O [listing 1 of 2 here] | 0.5
7 | CC(=O)N[C@H](Cc1ccc2ccccc2c1)C(=O)N[C@H](Cc1ccc(Cl)cc1)C(=O)N[C@H](Cc1c[nH]c2ccccc12)C(=O)N[C@@H](CO)C(=O)N[C@@H](Cc1ccc(O)cc1)C(=O)N[C@H](Cc1c[nH]c2ccccc12)C(=O)N[C@@H](CC(C)C)C(=O)N[C@@H](CCCCNC1=NCCCN1)C(=O)N1CCC[C@H]1C(=O)N[C@H](C)C(N)=O [listing 1 of 2 here] | >1
8 | CCCC/N=C(\N)NCCCC[C@H](NC(=O)[C@H](CO)NC(=O)[C@@H](Cc1cccnc1)NC(=O)[C@@H](Cc1ccc(Cl)cc1)NC(=O)[C@@H](Cc1ccc2ccccc2c1)NC(C)=O)C(=O)N[C@H](Cc1cccnc1)C(=O)N[C@@H](CC(C)C)C(=O)N[C@@H](CCCCN/C(N)=N/CCCC)C(=O)N1CCC[C@H]1C(=O)N[C@H](C)C(N)=O [listing 1 of 2 here] | 1.5

Species: Rattus norvegicus
Experiment: Evaluated for the release of histamine in rats (based on 10 animals per dose group)
Type: functional, organism-based

Row | EC50 [µg/mL] | SMILES
9 | 0.1 (≈ 0.0622 µM) | CC/N=C(/NCC)NCCCC[C@@H](NC(=O)[C@H](Cc1ccc(O)cc1)NC(=O)[C@H](CO)NC(=O)[C@@H](Cc1c[nH]c2ccccc12)NC(=O)[C@@H](Cc1ccc(Cl)cc1)NC(=O)[C@@H](Cc1ccc2ccccc2c1)NC(C)=O)C(=O)N[C@@H](CC(C)C)C(=O)N[C@@H](CCCCN/C(=N/CC)NCC)C(=O)N1CCC[C@H]1C(=O)N[C@H](C)C(N)=O [listing 2 of 2 here]
10 | 9.3 (≈ 5.6 µM) | CC/N=C(\NCC)NCCCC[C@H](NC(=O)[C@H](CC(C)C)NC(=O)[C@@H](CCCCN=C(NCC(F)(F)F)NCC(F)(F)F)NC(=O)[C@H](Cc1ccc(O)cc1)NC(=O)[C@H](CO)NC(=O)[C@@H](Cc1cccnc1)NC(=O)[C@@H](Cc1ccc(F)cc1)NC(=O)[C@@H](Cc1ccc2ccccc2c1)NC(C)=O)C(=O)N1CCC[C@H]1C(=O)N[C@H](C)C(N)=O
11 | 26.2 (≈ 17 µM) | CC/N=C(\NCC)NCCCC[C@H](NC(=O)[C@H](CO)NC(=O)[C@@H](Cc1cccnc1)NC(=O)[C@@H](Cc1ccc(F)cc1)NC(=O)[C@@H](Cc1ccc2ccccc2c1)NC(C)=O)C(=O)N[C@H](Cc1cccnc1)C(=O)N[C@@H](CC(C)C)C(=O)N[C@@H](CCCCN/C(=N/CC)NCC)C(=O)N1CCC[C@H]1C(=O)N[C@H](C)C(N)=O
12 | 8.5 (≈ 5.48 µM) | CC(=O)N[C@H](Cc1ccc2ccccc2c1)C(=O)N[C@H](Cc1ccc(Cl)cc1)C(=O)N[C@H](Cc1c[nH]c2ccccc12)C(=O)N[C@@H](CO)C(=O)N[C@@H](Cc1ccc(O)cc1)C(=O)N[C@H](Cc1c[nH]c2ccccc12)C(=O)N[C@@H](CC(C)C)C(=O)N[C@@H](CCCCNC1=NCCCN1)C(=O)N1CCC[C@H]1C(=O)N[C@H](C)C(N)=O [listing 2 of 2 here]
13 | 13 (≈ 8.28 µM) | CC/N=C(/NCC)NCCCC[C@@H](NC(=O)[C@H](Cc1ccc(O)cc1)NC(=O)[C@H](CO)NC(=O)[C@@H](Cc1cccnc1)NC(=O)[C@@H](Cc1ccc(Cl)cc1)NC(=O)[C@@H](Cc1ccc2ccccc2c1)NC(C)=O)C(=O)N[C@@H](CC(C)C)C(=O)N[C@@H](CCCCN/C(=N/CC)NCC)C(=O)N1CCC[C@H]1C(=O)N[C@H](C)C(N)=O [listing 2 of 2 here]
14 | 2.5 (≈ 1.59 µM) | CC(=O)N[C@H](Cc1ccc2ccccc2c1)C(=O)N[C@H](Cc1ccc(Cl)cc1)C(=O)N[C@H](Cc1c[nH]c2ccccc12)C(=O)N[C@@H](CO)C(=O)N[C@@H](Cc1ccc(O)cc1)C(=O)N[C@H](CCCCNC1=NCCCN1)C(=O)N[C@@H](CC(C)C)C(=O)N[C@@H](CCCCNC1=NCCCN1)C(=O)N1CCC[C@H]1C(=O)N[C@H](C)C(N)=O [listing 2 of 2 here]
15 | > 100 | CC(=O)N[C@H](Cc1ccc2ccccc2c1)C(=O)N[C@H](Cc1ccc(Cl)cc1)C(=O)N[C@H](Cc1c[nH]c2ccccc12)C(=O)N[C@@H](CO)C(=O)N[C@@H](Cc1ccc(O)cc1)C(=O)N[C@H](Cc1c[nH]c2ccccc12)C(=O)N[C@@H](CC(C)C)C(=O)N[C@@H](CCCCN=C(NCC(F)(F)F)NCC(F)(F)F)C(=O)N1CCC[C@H]1C(=O)N[C@H](C)C(N)=O [listing 2 of 2 here]
16 | 8 (≈ 5.15 µM) | CC/N=C(/NCC)NCCCC[C@@H](NC(=O)[C@H](Cc1ccc(O)cc1)NC(=O)[C@H](CO)NC(=O)[C@@H](Cc1cccnc1)NC(=O)[C@@H](Cc1ccc(F)cc1)NC(=O)[C@@H](Cc1ccc2ccccc2c1)NC(C)=O)C(=O)N[C@@H](CC(C)C)C(=O)N[C@@H](CCCCN/C(=N/CC)NCC)C(=O)N1CCC[C@H]1C(=O)N[C@H](C)C(N)=O [listing 2 of 2 here]
17 | 9.3 (≈ 5.98 µM) | CCCC/N=C(\N)NCCCC[C@H](NC(=O)[C@H](CO)NC(=O)[C@@H](Cc1cccnc1)NC(=O)[C@@H](Cc1ccc(Cl)cc1)NC(=O)[C@@H](Cc1ccc2ccccc2c1)NC(C)=O)C(=O)N[C@H](Cc1cccnc1)C(=O)N[C@@H](CC(C)C)C(=O)N[C@@H](CCCCN/C(N)=N/CCCC)C(=O)N1CCC[C@H]1C(=O)N[C@H](C)C(N)=O [listing 2 of 2 here]
18 | 0.56 (≈ 0.335 µM) | CC(=O)N[C@H](Cc1ccc2ccccc2c1)C(=O)N[C@H](Cc1ccc(Cl)cc1)C(=O)N[C@H](Cc1c[nH]c2ccccc12)C(=O)N[C@@H](CO)C(=O)N[C@@H](CCCN=C(N)N)C(=O)N[C@H](Cc1c[nH]c2ccccc12)C(=O)N[C@@H](CC(C)C)C(=O)N[C@@H](CCCCN=C(NCC(F)(F)F)NCC(F)(F)F)C(=O)N1CCC[C@H]1C(=O)N[C@H](C)C(N)=O [listing 2 of 2 here]
